Measured values published in ChEMBL document CHEMBL3390837, “Bridged tetrahydroisoquinolines as selective NADPH oxidase 2 (Nox2) inhibitors” (Medchemcomm, 2013).
Calls of active or inactive are those of the source. The rule behind the calls is not given here.

Columns and labels:
[1] = molecular target: T1, NADPH oxidase 2 (Homo sapiens) (UniProt P04839); assay: Inhibition of full length human NOX2 transfected in COS 22 cells assessed as inhibition of lithium dodecyl sulphate-stimulated ROS generation at 6.3 uM preincubated for 15 mins followed by lithium dodecyl sulphate challenge by cell-free assay in presence of NADPH
T1 sequence (whole entry): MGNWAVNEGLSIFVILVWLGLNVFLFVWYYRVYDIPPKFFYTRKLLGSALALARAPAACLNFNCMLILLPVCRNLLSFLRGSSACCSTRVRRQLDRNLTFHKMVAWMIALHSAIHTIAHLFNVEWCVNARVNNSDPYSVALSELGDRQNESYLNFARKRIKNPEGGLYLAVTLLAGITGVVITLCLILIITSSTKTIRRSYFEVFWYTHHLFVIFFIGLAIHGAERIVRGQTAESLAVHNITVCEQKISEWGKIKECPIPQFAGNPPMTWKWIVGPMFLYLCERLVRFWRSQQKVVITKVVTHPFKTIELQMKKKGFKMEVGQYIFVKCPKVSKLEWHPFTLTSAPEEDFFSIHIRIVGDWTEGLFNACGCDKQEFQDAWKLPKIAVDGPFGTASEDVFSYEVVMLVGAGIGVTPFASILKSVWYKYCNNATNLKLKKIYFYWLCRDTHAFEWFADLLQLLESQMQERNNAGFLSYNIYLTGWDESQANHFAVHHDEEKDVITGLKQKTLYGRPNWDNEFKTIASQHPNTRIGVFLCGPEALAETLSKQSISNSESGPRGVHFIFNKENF
In short: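 COS-Nox2 lysate (freeze/thaw ×5, needle passage, 1000 × g spin, kept near 0 °C) at 5 × 10⁵ cell equivalents/well in 65 mM sodium phosphate pH 7.0 with 1 mM EGTA, 10 µM FAD, 1 mM MgCl₂, 2 mM NaN₃, 0.2 mM cytochrome c; superoxide from initial 10-min linear rate of SOD-inhibitable cytochrome c reduction at 550 nm (21.1 mM⁻¹ cm⁻¹).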

NADPH oxidase 2 [2] = molecular target: T2, NADPH oxidase 2 (Homo sapiens, UniProt P04839); assay: Inhibition of full length human NOX2 transfected in COS 22 cells assessed as inhibition of Phorbol 12-myristate 13-acetate-stimulated ROS generation by chemiluminescence assay; assay type: cell-based; details: read-out: IC50
T2 sequence (P04839 whole entry): T1 sequence (whole entry)
In short: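 COS-Nox2 (COS-7 stably expressing human p22phox, Nox2, p47phox, p67phox) plated in OPTIMEM at 2.5 x 10³ cells/well; 10 min at 37 °C in PBS with L-012, then stimulated with 5 µM PMA; luminescence followed over time; superoxide specificity checked with SOD 150 U/mL. IC50 by three-parameter non-linear fit, Hill slope 1, top/bottom fixed 100/0.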

NADPH oxidase 2 [3] = molecular target: T2, NADPH oxidase 2; assay: Inhibition of full length human NOX2 transfected in COS 22 cells assessed as inhibition of Phorbol 12-myristate 13-acetate-stimulated ROS generation by measuring H2O2 production by fluorescence assay in presence of superoxide dismutase; assay type: cell-based; details: read-out: IC50
In short: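 Intact COS-Nox2 cells in Hepes pH 7.4 buffer with 0.1 mM Amplex Red, 0.32 U/ml HRP and 150 U/mL SOD, drug 15 min at 37 °C; started with 5 µM PMA; fluorescence monitored 1 h at 37 °C; rate as RFU/min minus unstimulated cells; % of vehicle control.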

NADPH oxidase 5 = molecular target: T3, NADPH oxidase 5 (Homo sapiens, UniProt Q96PH1); assay: Inhibition of full length human NOX5 transfected in HEK cells assessed as inhibition of ionomycin-stimulated ROS generation by chemiluminescence assay; assay type: cell-based, HEK293
T3 sequence (Q96PH1 whole entry): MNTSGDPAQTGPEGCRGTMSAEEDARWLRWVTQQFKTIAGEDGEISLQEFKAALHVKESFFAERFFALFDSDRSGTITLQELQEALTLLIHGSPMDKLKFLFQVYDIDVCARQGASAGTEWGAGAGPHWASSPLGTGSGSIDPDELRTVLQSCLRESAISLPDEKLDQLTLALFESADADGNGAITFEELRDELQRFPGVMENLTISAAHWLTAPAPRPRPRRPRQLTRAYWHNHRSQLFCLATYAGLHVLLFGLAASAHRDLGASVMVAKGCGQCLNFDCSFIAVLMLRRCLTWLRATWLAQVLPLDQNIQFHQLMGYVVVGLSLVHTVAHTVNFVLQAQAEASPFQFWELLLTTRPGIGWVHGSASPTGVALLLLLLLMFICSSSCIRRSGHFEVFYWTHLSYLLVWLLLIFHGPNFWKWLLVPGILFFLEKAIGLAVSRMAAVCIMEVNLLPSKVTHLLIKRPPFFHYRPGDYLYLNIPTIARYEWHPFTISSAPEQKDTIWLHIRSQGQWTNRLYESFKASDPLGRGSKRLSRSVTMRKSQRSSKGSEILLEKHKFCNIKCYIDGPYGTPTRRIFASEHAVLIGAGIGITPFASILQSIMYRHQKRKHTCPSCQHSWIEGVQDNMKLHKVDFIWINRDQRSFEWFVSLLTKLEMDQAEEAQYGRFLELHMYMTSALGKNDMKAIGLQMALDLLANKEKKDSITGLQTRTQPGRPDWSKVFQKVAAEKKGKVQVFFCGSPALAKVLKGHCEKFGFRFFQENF
In short: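 HEK-Nox5 cells at 5 × 10⁴ cells/well in OPTIMEM, 10 min at 37 °C in PBS with L-012, then stimulated with 1 µM PMA/0.1 µM ionomycin; luminescence over time; SOD 150 U/mL used to confirm superoxide specificity. IC50 by three-parameter fit, Hill slope 1, top/bottom fixed 100/0.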

NADPH oxidase 1 = molecular target: T4, NADPH oxidase 1 (Homo sapiens, UniProt Q9Y5S8); assay: Inhibition of full length human NOX1 transfected in COS 22 cells assessed as inhibition of constitutive ROS generation by chemiluminescence assay; details: read-out: IC50
T4 sequence (Q9Y5S8 whole entry): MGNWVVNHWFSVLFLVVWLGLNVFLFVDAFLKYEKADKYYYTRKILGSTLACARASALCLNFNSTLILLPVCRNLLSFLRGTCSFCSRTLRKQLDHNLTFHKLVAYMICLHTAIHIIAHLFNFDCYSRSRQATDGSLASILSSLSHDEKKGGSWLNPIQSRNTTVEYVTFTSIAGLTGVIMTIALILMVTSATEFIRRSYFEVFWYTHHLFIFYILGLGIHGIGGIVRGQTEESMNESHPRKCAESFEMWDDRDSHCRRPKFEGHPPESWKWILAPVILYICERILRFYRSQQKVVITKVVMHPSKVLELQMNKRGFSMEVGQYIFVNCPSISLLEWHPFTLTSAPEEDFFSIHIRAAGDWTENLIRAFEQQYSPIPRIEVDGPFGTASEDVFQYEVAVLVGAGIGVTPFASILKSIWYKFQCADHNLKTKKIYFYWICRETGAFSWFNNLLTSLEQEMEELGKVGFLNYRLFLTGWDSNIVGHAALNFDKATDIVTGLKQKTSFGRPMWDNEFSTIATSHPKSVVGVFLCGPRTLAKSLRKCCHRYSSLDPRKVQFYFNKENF

- inhibition [1]: Active
- IC50 (NADPH oxidase 2 [2]): 46 µM
- IC50 (NADPH oxidase 2 [3]): 40 µM
- IC50 (NADPH oxidase 5): 20 µM
- IC50 (NADPH oxidase 1): 31 µM
Structure (SMILES): C=C(C)C[C@@H]1N[C@H]2CC(C)(C)[C@@H]1c1c(Br)cccc12 (racemic)
